Assay results taken from PubChem BioAssay.
Activity calls are given as the source filed them.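 Rule for the calls, unless noted: active = Her2 level under about 52% in both replicate screens, with viability over 70% of control (limit read from the data); inconclusive = Her2 under the limit in one screen only, or viability under 70%; inactive = Her2 level above the set limit.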

Experiments:
[1] = Her2 expression decrease, cell viability multiplex – SKBR3 breast tumor cells, AlphaScreen, ATP viability, primary screen (AID 461); details: SKBR3 Her2 protein level, 18-24 h, measured here: SKBR3 viability, ATP luminescence, at 10 µM;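 for Her2 level: lower value means less Her2 protein in the cells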;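 for viability: percent of carrier control wells set as 100% viability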
[2] = target: Receptor tyrosine-protein kinase erbB-2 (Homo sapiens) (UniProt P04626); assay: as above; details: 18-24 h, at 10 µM, stronger effect = lower value
[3] = reduced viability of SK-BR-3 breast cancer cells – cell-based, 24 h, human, pilot screen (AID 572;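 active = viability at or below 10% of carrier control in both of two separate runs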;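 note: compound exposure lasted between 18 and 24 h rather than exactly 24 h; 100% = carrier-treated control wells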); details: SK-BR-3 viability, CellTiter-Glo luminescence, at 10 µM, stronger effect = lower value
[4] = HUVEC growth inhibition – cell-based, human, primary screen (AID 575;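 active = viability at or below 30% in both replicate assays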;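 note: 100% = median of untreated cell wells with 0.1% DMSO on each plate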); details: HUVEC proliferation, CellTiter-Glo luminescence, 72 h; at 10 µM; stronger effect = lower value
In short: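 material = primary HUVEC, no more than 12 passages | input = 1250 cells per well | controls = vehicle and MePR control wells | measured by = CTG luminescence | times = 72 h compound incubation | format = collagen-coated 384-well format | read-out = % viability vs DMSO wells | doses = single 10 µM dose, 0.1% DMSO, from 5x medium stock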

[5] = H69AR cell proliferation blockers – human, duplicate replicates, primary screen (AID 580;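 active = viability at or under a set limit in both replicates, limit being median viability minus 3 SD, cut at about 48% in these data, passing the limit was not always enough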;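 note: 100% = mean luminescence of untreated wells and 0% = no signal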); details: H69AR lung tumor cells viability, ATP luminescence, 72 h; at 10 µM; stronger effect = lower value
[6] = MRP1 drug-resistance reversers in H69AR cells – cell-based, doxorubicin co-treatment, pilot screen (AID 601;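 active = viability loss from added drug above about 55%, and viability with drug at most 40%, in both replicates, limit read from the data, passing the limit was not always enough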); details: CellTiter-Glo, 72 h, at 10 µM; for differential viability (reversal): stronger effect = higher value
[7] = yeast transport mutant growth inhibition pilot in 384-well plates, post-Golgi transport modulator project (AID 636; in the data active = inhibition above about 31%); details: absorbance 615 nm, about 18 h, stronger effect = higher value
[8] = growth suppression of yeast trafficking mutant, preliminary HTS, modulators of trafficking downstream of Golgi apparatus project, 1536-format plate, OD 615 nm (AID 637; in the data active = inhibition above about 30%); details: yeast transport mutant growth, absorbance 615 nm, 18 h; stronger effect = higher value
[9] = H69AR cells + 2 uM doxorubicin, measured here: viability with 2 uM doxorubicin, stronger effect = lower value
[10] = H69AR cells, compound alone cytotoxicity

Sequence of Receptor tyrosine-protein kinase erbB-2 (Homo sapiens) (P04626 whole entry, looked up): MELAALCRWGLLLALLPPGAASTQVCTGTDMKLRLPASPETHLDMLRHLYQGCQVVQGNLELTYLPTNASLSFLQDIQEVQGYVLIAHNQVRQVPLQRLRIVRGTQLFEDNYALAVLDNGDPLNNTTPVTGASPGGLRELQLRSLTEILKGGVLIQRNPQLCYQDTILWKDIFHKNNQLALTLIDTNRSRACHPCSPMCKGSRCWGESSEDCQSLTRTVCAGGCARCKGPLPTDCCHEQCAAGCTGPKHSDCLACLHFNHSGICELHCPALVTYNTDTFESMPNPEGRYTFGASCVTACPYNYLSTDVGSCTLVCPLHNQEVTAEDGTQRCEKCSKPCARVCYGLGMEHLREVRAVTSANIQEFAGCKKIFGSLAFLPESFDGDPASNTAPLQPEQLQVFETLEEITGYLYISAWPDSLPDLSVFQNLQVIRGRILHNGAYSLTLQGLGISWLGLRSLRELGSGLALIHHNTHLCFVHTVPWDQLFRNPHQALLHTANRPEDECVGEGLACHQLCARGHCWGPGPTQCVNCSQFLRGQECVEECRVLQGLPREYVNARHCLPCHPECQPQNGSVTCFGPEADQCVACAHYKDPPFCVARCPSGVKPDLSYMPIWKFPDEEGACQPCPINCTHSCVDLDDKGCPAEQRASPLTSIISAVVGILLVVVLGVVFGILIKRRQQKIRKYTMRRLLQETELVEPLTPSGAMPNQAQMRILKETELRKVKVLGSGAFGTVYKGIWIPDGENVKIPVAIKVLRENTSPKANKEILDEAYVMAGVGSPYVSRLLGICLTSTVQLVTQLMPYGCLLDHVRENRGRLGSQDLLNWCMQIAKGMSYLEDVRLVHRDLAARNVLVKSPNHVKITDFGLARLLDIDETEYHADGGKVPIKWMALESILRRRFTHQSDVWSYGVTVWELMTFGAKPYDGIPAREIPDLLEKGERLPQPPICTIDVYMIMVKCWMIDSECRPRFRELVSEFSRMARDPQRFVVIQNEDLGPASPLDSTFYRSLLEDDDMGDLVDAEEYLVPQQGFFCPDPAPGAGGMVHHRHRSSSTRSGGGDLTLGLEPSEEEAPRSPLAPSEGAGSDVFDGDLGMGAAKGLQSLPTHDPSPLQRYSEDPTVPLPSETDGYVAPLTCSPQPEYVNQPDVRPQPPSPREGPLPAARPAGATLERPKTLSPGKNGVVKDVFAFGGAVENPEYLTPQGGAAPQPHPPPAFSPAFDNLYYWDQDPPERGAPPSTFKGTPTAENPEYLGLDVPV

| Structure (SMILES) | viability [1] [%] | Her2 level [2] | viability [3] | viability [4] | viability [5] | differential viability (reversal) ([6]; H69AR cells + 2 uM doxorubicin) | viability [6, 9] [%] | viability [6, 10] [%] | inhibition [7] | inhibition [8] |
| --- | --- | --- | --- | --- | --- | --- | --- | --- | --- | --- |
| O=C(Nc1ccccc1C(=O)NCC1CCCO1)c1ccco1 (stereo not given) | 110 | 89% (inactive) | 110% (inactive) | 97.9% (inactive) | 98.7% (inactive) | -1.63% (inactive) | 100 | 98.7 | -1.71% (inactive) | -5.71% (inactive) |
| COC(=O)c1cc(NC(=O)C2CC=CCC2C(=O)O)cc(C(=O)OC)c1 (stereo not given) | 97.5 | 86.5% (inactive) | 97.5% (inactive) | 104% (inactive) | 109% (inactive) | 15.8% (inactive) | 92.7 | 109 | -4.8% (inactive) | -1.94% (inactive) |
| Cc1cccc(N2CCN(C(=O)CCn3c(=S)[nH]c4cc5c(cc4c3=O)OCO5)CC2C)c1 (stereo not given) | 86 | 85.5% (inactive) | 86% (inactive) | 38.2% (inactive) | 50.8% (inactive) | -5.97% (inactive) | 56.8 | 50.8 | -1.3% (inactive) | 1.27% (inactive) |
| Cc1cc(Cl)cc2c1NC(=O)[C@]21[C@@H]2C(=O)N(Cc3ccccc3)C(=O)[C@@H]2[C@@H]2CCCN21 | 100 | 81% (inactive) | 100% (inactive) | 78% (inactive) | 78.1% (inactive) | -2.8% (inactive) | 80.9 | 78.1 | -3.77% (inactive) | 4.29% (inactive) |
| CC(=O)Nc1ccc(S(=O)(=O)N2CCN=C2C)cc1 | 92.5 | 95% (inactive) | 92.5% (inactive) | 109% (inactive) | 99.4% (inactive) | 2.62% (inactive) | 96.8 | 99.4 | -6.27% (inactive) | -5.08% (inactive) |
| Cc1ccc(CCNC(=O)C2CCN(S(=O)(=O)c3c(C)nn(C)c3C)CC2)cc1 | 103 | 115% (inactive) | 103% (inactive) | 114% (inactive) | 89% (inactive) | -7.15% (inactive) | 96.1 | 89 | -1.92% (inactive) | -2% (inactive) |
| O=C(Oc1cccc2cccnc12)c1cccc(-n2cnnn2)c1 | 104 | 82% (inactive) | 104% (inactive) | 60.3% (inactive) | 91.9% (inactive) | 15.1% (inactive) | 76.8 | 91.9 | -2.53% (inactive) | 5.97% (inactive) |
| CCCC(O)(CCN(C)C)c1ccc(OC)cc1 (stereo not given) | 89 | 79.5% (inactive) | 89% (inactive) | 98.5% (inactive) | 88.3% (inactive) | 4.26% (inactive) | 84 | 88.3 | -0.26% (inactive) | 0.48% (inactive) |
| Cn1c(=O)cc(OCC(=O)NCCCN2CCN(c3cccc(Cl)c3)CC2)c2ccccc21 | 85.5 | 74.5% (inactive) | 85.5% (inactive) | 48.7% (inactive) | 63.7% (inactive) | -1.39% (inactive) | 65.1 | 63.7 | -6.53% (inactive) | -2.62% (inactive) |
| COc1cccc(-c2cc(C(=O)Nc3cc(OC)c(OC)c(OC)c3)no2)c1 | 106 | 99.5% (inactive) | 106% (inactive) | 57.5% (inactive) | 16.6% (active) | -72% (inactive) | 88.6 | 16.6 | -4.59% (inactive) | -3.11% (inactive) |
| O=C(Cc1c(F)cccc1Cl)Nc1ccncc1 | 92 | 91.5% (inactive) | 92% (inactive) | 97.5% (inactive) | 86.4% (inactive) | -5.46% (inactive) | 91.9 | 86.4 | -5.2% (inactive) | -0.48% (inactive) |
| CCOC(=O)CSc1nnc(-c2ccccc2OC)o1 | 116 | 96% (inactive) | 116% (inactive) | 80.2% (inactive) | 94.8% (inactive) | -11% (inactive) | 106 | 94.8 | -6.44% (inactive) | -6.51% (inactive) |
| COc1ccc(C2(CN(C(C)=O)C(C)=O)CCCC2)cc1OC | 89.5 | 93% (inactive) | 89.5% (inactive) | 114% (inactive) | 90.4% (inactive) | 1.69% (inactive) | 88.7 | 90.4 | -4.8% (inactive) | -4.92% (inactive) |
| Cc1cc(NC(c2cccnc2)c2c(C)[nH]c3ccccc23)no1 (stereo not given) | 97 | 76% (inactive) | 97% (inactive) | 85.1% (inactive) | 89% (inactive) | -8.09% (inactive) | 97 | 89 | -5.6% (inactive) | 3.61% (inactive) |
| CN1CCN(S(=O)(=O)c2ccc(Sc3nnc(-c4cccs4)n3-c3ccccc3)nc2)CC1 | 120 | 87.5% (inactive) | 120% (inactive) | 89.4% (inactive) | 85.7% (inactive) | 3.53% (inactive) | 82.2 | 85.7 | -5.27% (inactive) | -10% (inactive) |
| C=CCN1C(=O)/C(=C2\SC(N3CCOCC3)=NC2=O)c2cc(Br)ccc21 | 82.5 | 84.5% (inactive) | 82.5% (inactive) | 86.1% (inactive) | 83.1% (inactive) | -4.46% (inactive) | 87.5 | 83.1 | -1.32% (inactive) | -2.55% (inactive) |

| Structure (SMILES) | viability [1] [%] | Her2 level [2] | viability [3] | viability [4] | viability [5] | differential viability (reversal) ([6]; H69AR cells + 2 uM doxorubicin) | viability [6, 9] [%] | viability [6, 10] [%] | inhibition [7] | inhibition [8] |
| --- | --- | --- | --- | --- | --- | --- | --- | --- | --- | --- |
| c1ccc(CCNc2ccc3nncn3n2)cc1 | 82 | 89.5% (inactive) | 82% (inactive) | 95.6% (inactive) | 86.5% (inactive) | 3.48% (inactive) | 83 | 86.5 | -2.53% (inactive) | 0.98% (inactive) |
| CCC(=O)N[C@@H]1CC(C(C)(C)NC(=O)CC)CC=C1C (stereo not given in full) | 105 | 83.5% (inactive) | 105% (inactive) | 93.4% (inactive) | 86.4% (inactive) | -1% (inactive) | 87.4 | 86.4 | -5.33% (inactive) | -0.33% (inactive) |
| CCc1nnc(NC(=O)CSc2nnc3scc(-c4ccc(C)cc4)n23)s1 | 100 | 95.5% (inactive) | 100% (inactive) | 108% (inactive) | 96.6% (inactive) | -0.05% (inactive) | 96.7 | 96.6 | -3.15% (inactive) | -1.27% (inactive) |
| O=C(CCSc1nccn1Cc1ccccc1)N1CCOCC1 | 107 | 111% (inactive) | 107% (inactive) | 103% (inactive) | 97% (inactive) | 11.1% (inactive) | 86 | 97 | -6.13% (inactive) | -0.65% (inactive) |
| CCN(CC)S(=O)(=O)c1ccc2oc(SCc3ccc(F)cc3)nc2c1 | 93.5 | 82.5% (inactive) | 93.5% (inactive) | 68.5% (inactive) | 80.1% (inactive) | -14.8% (inactive) | 95 | 80.1 | 0.54% (inactive) | -0.95% (inactive) |
| CCCc1cc(C(N)=O)c(NC(=O)c2ccco2)s1 | 102 | 73.5% (inactive) | 102% (inactive) | 94.2% (inactive) | 87.3% (inactive) | -5.96% (inactive) | 93.3 | 87.3 | -3.29% (inactive) | 1.15% (inactive) |
| Cc1noc(COc2ccccc2OCC(O)CNC(C)(C)C)n1 (stereo not given) | 101 | 89% (inactive) | 101% (inactive) | 103% (inactive) | 97% (inactive) | 7.13% (inactive) | 89.9 | 97 | -5.21% (inactive) | -9.37% (inactive) |
| CCOc1cc(S(=O)(=O)NCc2ccccn2)c(C)cc1C | 92.5 | 84.5% (inactive) | 92.5% (inactive) | 96.8% (inactive) | 100% (inactive) | 6.28% (inactive) | 94.1 | 100 | -5.53% (inactive) | -4.76% (inactive) |
| CC1(C)CC(=O)C(C#N)=C(NCCCO)C1 | 99.5 | 98.5% (inactive) | 99.5% (inactive) | 91.5% (inactive) | 100% (inactive) | -2.31% (inactive) | 103 | 100 | -1.2% (inactive) | 0.97% (inactive) |
| C=CCOc1nc2c(c(=O)n(C)c(=O)n2C)n1C | 96.5 | 100% (inactive) | 96.5% (inactive) | 90.9% (inactive) | 94.4% (inactive) | 12.4% (inactive) | 82 | 94.4 | -3.25% (inactive) | 1.33% (inactive) |
| O=C(CCn1nc(-c2ccccc2)ccc1=O)N1CCCC1 | 97 | 96% (inactive) | 97% (inactive) | 114% (inactive) | 94.4% (inactive) | -0.505% (inactive) | 94.9 | 94.4 | -4.74% (inactive) | 0.48% (inactive) |
| O=C(Nc1cccc(F)c1)c1cccc(S(=O)(=O)N2CCOCC2)c1 | 107 | 87% (inactive) | 107% (inactive) | 92.8% (inactive) | 91.6% (inactive) | 0.615% (inactive) | 91 | 91.6 | -6.71% (inactive) | -5.71% (inactive) |
| COc1cc(Cn2c(C(=O)O)cc3sccc32)cc(OC)c1OC | 107 | 102% (inactive) | 107% (inactive) | 98.4% (inactive) | 94.1% (inactive) | 2.41% (inactive) | 91.7 | 94.1 | -1.97% (inactive) | 6.56% (inactive) |
| Cc1c(C2Nc3ccccc3NC3=C2C(=O)CC(C)(C)C3)cnn1C (stereo not given) | 112 | 107% (inactive) | 112% (inactive) | 93% (inactive) | 89.2% (inactive) | 0.765% (inactive) | 88.4 | 89.2 | -4.38% (inactive) | -5.87% (inactive) |
| CCc1nccn1S(=O)(=O)c1ccc(C)c(C)c1 | 119 | 92.5% (inactive) | 119% (inactive) | 96.7% (inactive) | 99.6% (inactive) | 12.7% (inactive) | 86.9 | 99.6 | -4.86% (inactive) | 16.2% (inactive) |
| COc1ccccc1NC(=O)C1=C(C)Nc2ncnn2C1c1ccc(C)o1 (stereo not given) | 87.5 | 99% (inactive) | 87.5% (inactive) | 104% (inactive) | 99.3% (inactive) | 11.7% (inactive) | 87.6 | 99.3 | -0.26% (inactive) | -2.79% (inactive) |
